Beta apoptosis: inhibitors of cytokine-induced beta cell apoptosis, primary screen, luminescence; hit rate 0.8% among 300,000; AID 435005, 2010; INS-1E cytokine-induced death, ATP luminescence, 48 h; percent of positive-control rescue, neutral wells zero; protection from apoptosis, % (concentration not given with the values);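 active = Every replicate reaches about 75%, or at least half do and their mean reaches it too, limit read from the data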;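 note: 0% = cytokine-treated negative control wells and 100% = positive control rescue; higher means more ATP so stronger rescue from cytokine killing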
ANO1 activ: TMEM16A chloride channel activators or potentiators, primary screen, cell-based, HTS. Anoctamin-1 (Mus musculus), Q8BHY3. HEK293 TMEM16A/YFP-H148Q/I152L, iodide quench fluorescence; stronger effect = lower value. B-score at 10 µM. hit rate 0.3% among 340,000;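 active = fluorescence-ratio B-score plate-corrected deviation score at least 3 library SD below zero, with starting fluorescence score within 5 deviations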;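 note: channel opened by trigger with iodide after compound preincubation; score built on the fluorescence ratio of max minus min over baseline; more negative score means more quench and so TMEM16A activation or potentiation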
CSC inhib: cancer stem cell viability inhibitors, primary screen, luminescence; inhibition, % at 7.5 µM; cancer stem cell-like cells viability; AID 2717, 2010; hit rate 1.1% among 300,000; in the data active = inhibition above about 75%; tested in HMLE shEcad cells
MC4R antagonist: MC4R antagonists of cAMP signaling, primary screen, cell-based, TR-FRET, antagonist arm of biased-ligand search; AID 540295, 2011; hit rate 0.48% among 360,000; MC4R-expressing cells, MTII-stimulated cAMP, LANCE TR-FRET; inhibition, % at 6.5 µM;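 active = inhibition above its plate's cutoff, the mean of tested wells on that plate plus 3 SD, cut at about 29% in these data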;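 note: 0% = Melanotan II alone and 100% = Melanotan II plus saturating MCL0020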
Target sequence (P32245 whole entry, looked up): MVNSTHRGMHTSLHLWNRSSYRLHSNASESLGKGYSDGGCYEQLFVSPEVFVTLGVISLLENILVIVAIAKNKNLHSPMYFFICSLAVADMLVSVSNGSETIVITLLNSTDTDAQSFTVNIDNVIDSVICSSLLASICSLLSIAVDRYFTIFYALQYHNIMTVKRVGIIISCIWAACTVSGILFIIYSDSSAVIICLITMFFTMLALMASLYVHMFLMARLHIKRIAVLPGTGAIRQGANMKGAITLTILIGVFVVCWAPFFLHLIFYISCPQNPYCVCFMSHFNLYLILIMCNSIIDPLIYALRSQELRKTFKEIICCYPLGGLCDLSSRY
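Assay system: U2OS-MC4R stable cell line; Also added: Melanotan II; Technique: Eu-cAMP/anti-cAMP TR-FRET, emission 671 nm; Times: 30-min compound, 1-h challenge, 1-h detection, room temperature.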
ANO1 block: TMEM16A chloride channel inhibitors, primary screen, cell-based, HTS; HEK293 TMEM16A/YFP iodide influx fluorescence, ionomycin; normalized B-score (activity score, 25-100; higher = stronger inhibition) at 10 µM; hit rate 1.2% among 310,000;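 active = ratio plate-corrected score three or more library SD toward inhibition, starting fluorescence score within five deviations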;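 note: score derived from kinetic fluorescence span divided by baseline fluorescence per well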
MC4R barr agon: MC4R agonists recruiting beta-arrestin, primary screen, cell-based, luminescence, agonist arm of biased-ligand search; Melanocortin receptor 4 (Homo sapiens), P32245; U2OS MC4R beta-arrestin complementation; percent of melanotan II response, DMSO zero; activation, % at 8.9 µM; hit rate 0.98% among 360,000;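 active = activation above a per-plate cutoff, the mean activation of sample wells on that plate plus 3 SD, cut at about 8% in these data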
* hit, by the source's call; i = inactive; nt = not tested or not shown. Sampled rows, rich in hits. Any-hit rate of the full collection: about 3.8%.

SMILES | Beta apoptosis | ANO1 activ | CSC inhib | MC4R antagonist | ANO1 block | MC4R barr agon
COc1cccc(-c2cc3c(=O)n(-c4ccccc4)c(=S)[nH]c3s2)c1 | 1 | i | 6 | 24 | i | -3
Cc1[nH]n(-c2ccc(Cl)cc2)c(=O)c1/C=N/c1nnc(-c2ccccc2)s1 | 4 | i | 6 | -9 | 25* | -1
C[C@H]1C(=O)N(C)CCN1C(=O)c1ccc(OC2CCN(CCc3ccccc3)CC2)cc1 | nt | nt | nt | -6 | nt | -1
C[C@@H]1CC=C[C@H]2[C@H]1C(=O)N(Cc1ccccc1)[C@H]2c1ccc2ccccc2c1 | 18 | i | 86* | 4 | i | 1
O=C(CCCN1CCN(c2ccccc2)CC1)c1ccc(F)cc1 | nt | nt | nt | -3 | nt | 1
CNS(=O)(=O)c1cccc(C(=O)OCC(=O)c2cc(C)n(CC3CCCO3)c2C)c1 (stereo unspecified) | 1 | i | nt | 6 | nt | 0
O=C(CSc1nc(-c2ccccc2)cc(C(F)(F)F)n1)NCc1cccs1 | -3 | i | -8 | nt | i | nt
COC[C@H](NS(=O)(=O)c1ccc(Br)cc1F)[C@@H](O)c1ccccc1 | nt | nt | nt | 12 | nt | 0
CCOC(=O)c1nn(-c2ccccc2)c(-c2ccccc2)c1C(=O)c1ccccc1 | 1 | i | 6 | 12 | i | -1
Cc1nc(C(=O)NNC(=O)c2c(-c3c(Cl)cccc3Cl)noc2C)cs1 | 86* | i | 35 | 12 | i | -1
NC1=NC[C@H](Cc2ccc(O)cc2)N1CCCCC1CCCCC1 | 102* | i | -26 | 8 | i | 0
Cc1cc2ccccc2cc1C(=O)c1ccccc1 | nt | i | nt | 5 | nt | 2
O=C(/C=C/c1ccco1)NC(=S)Nc1ccc(N2CCOCC2)c(Cl)c1 | 13 | i | 60 | -29 | i | 22*
COc1cccc(Cn2nnc(C(=O)Nc3cc(Cl)ccc3OC)c2N)c1 | -5 | i | 79* | -12 | i | 0
O=C(CSc1nc2ccccc2n1CC(=O)N1CCOCC1)N1CCCC1 | -14 | i | -27 | 0 | i | 0
Cc1ccc(NC(=O)CCN2C(=O)NC3(CCCC3)C2=O)cc1S(=O)(=O)N1CCOCC1 | 1 | i | nt | 1 | nt | -1
CCOC(=O)c1c(C)oc2cc(Br)c(OC(C)C(=O)OCC)cc12 (stereo unspecified) | -3 | i | nt | 5 | 25* | 1
CCn1c(NCc2ccccc2NS(=O)(=O)c2ccc(C)cc2)nc2ccccc21 | 0 | i | 68 | -2 | i | -2
C=CCOc1ccc(CN(C)C(=O)CNC(=O)c2ccc(-c3ccccc3)cc2)cc1 | nt | i | 1 | 3 | 25* | 2
Cc1occc1C(=O)Nc1ccc(OCc2ccccc2)cc1 | 18 | i | 90* | 6 | i | 4
CC(C)OCCCNC(=O)c1cccc2c1C(=O)c1ccc(Cl)cc1S2(=O)=O | 1 | i | -19 | 27 | nt | -3
O=C(O)c1ccccc1Nc1cccc(OCc2ccc3ccccc3n2)c1 | -5 | i | 42 | 8 | 100* | 1
c1ccc(Cn2nnnc2C(c2cccs2)N2CCCCCC2)cc1 (stereo unspecified) | 5 | i | 17 | 15 | 100* | 2
CSc1ccccc1NC(=O)CN(C)Cc1cccc(Cl)c1 | 1 | -39* | 36 | 3 | i | -2
Cc1cccc(C)c1NC(=S)N1CCCN(C)CC1 | -6 | -5.7* | nt | -6 | i | -2
COc1ccc(C(=O)C2CCCN(C/C=C/c3ccccc3OC)C2)c(OC)c1 (stereo unspecified) | -4 | -5.1* | 22 | -1 | i | -1
COC(=O)c1sc(-c2ccc(Cl)cc2)cc1NC(=O)c1ccccc1C(=O)O | 1 | i | 7 | 17 | i | 1
Cn1nc(C(=O)Nc2ccccc2Cl)cc1C(=O)Nc1ccccc1Cl | -4 | i | 5 | 4 | i | 9.3*

Compound activity deposited in PubChem BioAssay by several laboratories.
